Test results: ChEMBL document CHEMBL1122376, “Pyrazolo[3,4-d]pyrimidine ribonucleosides as anticoccidials. 3. Synthesis and activity of some nucleosides of 4-[(arylalkenyl)thio]pyrazolo[3,4-d]pyrimidines” (1983)
Values after ≈ are worked out from the molar mass of the structure shown.

Assays:
Format in all cases: functional
Eimeria tenella [1] = experiment: In vivo anti-coccidial activity expressed as number of the chicks cleared of Eimeria tenella lesions out of a group of five, at 25 ppm in the diet.
Summary of the method: (§1)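 Week-old chicks, given compound in the diet. E. tenella (Weybridge strain) infection given together with E. acervulina (Ongar strain).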

Eimeria tenella [2] = experiment: In vivo anti-coccidial activity expressed as number of the chicks cleared of Eimeria tenella lesions out of a group of five, at 50 ppm in the diet.; summary of the method: as §1
Eimeria tenella [3] = experiment: In vivo anti-coccidial activity expressed as number of the chicks cleared of Eimeria tenella lesions out of a group of five, at 100 ppm in the diet.; summary of the method: as §1
Eimeria tenella [4] = experiment: In vivo anti-coccidial activity expressed as number of the chicks cleared of Eimeria tenella lesions out of a group of five, at 200 ppm in the diet.; summary of the method: as §1
Eimeria tenella [5] = experiment: In vitro inhibitory activity against Eimeria tenella in embryonic chick liver cells.
Summary of the method: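 E. tenella, Weybridge strain, grown in vitro in embryonic chick liver cells.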

Eimeria tenella [6] = experiment: In vivo anti-coccidial activity expressed as number of the chicks cleared of Eimeria tenella lesions out of a group of five, at 400 ppm in the diet.; summary of the method: as §1
Eimeria tenella [7] = experiment: In vivo anti-coccidial activity expressed as number of the chicks cleared of Eimeria tenella lesions out of a group of five, at 300 ppm in the diet.; summary of the method: as §1
Eimeria tenella [8] = experiment: In vivo anti-coccidial activity expressed as number of the chicks cleared of Eimeria tenella lesions out of a group of five, at 25 ppm in the diet;At 12.5 p.p.m. no chicks were cleared.; summary of the method: as §1
Eimeria tenella [9] = experiment: In vivo anti-coccidial activity expressed as number of the chicks cleared of Eimeria tenella lesions out of a group of five, at 12.5 ppm in the diet.; summary of the method: as §1
Eimeria tenella [10] = experiment: In vivo anti-coccidial activity expressed as number of the chicks cleared of Eimeria tenella lesions out of a group of five, at 200 ppm in the diet;one chick out of a group of 5 died and contained lesions due to the parasite.
Eimeria tenella [11] = experiment: In vivo anti-coccidial activity expressed as number of the chicks cleared of Eimeria tenella lesions out of a group of five, at 25 ppm in the diet;At 12.5 ppm, no chicks were cleared.; summary of the method: as §1
Eimeria tenella [12] = experiment: In vivo anti-coccidial activity expressed as number of the chicks cleared of Eimeria tenella lesions out of a group of five, at 200 ppm in the diet;one chick out of 5 died and contained lesions due to the parasite.

| Structure (SMILES) | Activity (Eimeria tenella [1]) | Activity (Eimeria tenella [2]) | Activity (Eimeria tenella [3]) | Activity (Eimeria tenella [4]) | MIC (Eimeria tenella [5]) [µg/mL] | other results |
| --- | --- | --- | --- | --- | --- | --- |
| OC[C@H]1OC(n2ncc3c(SC/C=C/c4ccc(OCc5ccccc5)cc4)ncnc32)[C@H](O)[C@@H]1O (stereo partly drawn) | 1 | 0 | 2 | 5 | 1.25 (≈ 2.47 µM) |  |
| OC[C@H]1OC(n2ncc3c(SC/C=C/c4ccc(Cl)c(Cl)c4)ncnc32)[C@H](O)[C@@H]1O (stereo partly drawn) |  |  |  | 2 | 0.31 (≈ 0.66 µM) |  |
| COc1cc(/C=C/CSc2ncnc3c2cnn3C2O[C@H](CO)[C@@H](O)[C@H]2O)cc(OC)c1OC (stereo partly drawn) |  |  | 2 | 5 | 0.31 (≈ 0.632 µM) | Activity (Eimeria tenella [6]): 5 |
| OC[C@H]1OC(n2ncc3c(SC/C=C/c4ccc(Cl)cc4Cl)ncnc32)[C@H](O)[C@@H]1O (stereo partly drawn) |  |  |  | 2 | 1.25 (≈ 2.66 µM) |  |
| COc1ccc(/C=C/CSc2ncnc3c2cnn3C2O[C@H](CO)[C@@H](O)[C@H]2O)cc1 (stereo partly drawn) |  |  |  |  | 1.25 (≈ 2.9 µM) | Activity (Eimeria tenella [7]): 2 |
| OC[C@H]1OC(n2ncc3c(SC/C=C/c4cccc(Br)c4)ncnc32)[C@H](O)[C@@H]1O (stereo partly drawn) | 1 | 4 | 5 | 5 | 5 (≈ 10.4 µM) |  |
| OC[C@H]1OC(n2ncc3c(SC/C=C/c4cccc(O)c4)ncnc32)[C@H](O)[C@@H]1O (stereo partly drawn) |  |  |  |  | 20 (≈ 48 µM) | Activity (Eimeria tenella [6]): 0 |
| C=CCSc1ncnc2c1cnn2C1O[C@H](CO)[C@@H](O)[C@H]1O (stereo partly drawn) | 1 | 2 | 5 | 5 | 0.019 (≈ 0.0586 µM) |  |
| CC(=O)OC[C@H]1O[C@@H](n2ncc3c(SC/C=C/c4ccccc4)ncnc32)[C@H](OC(C)=O)[C@@H]1OC(C)=O | 1 | 5 |  | 5 | 1.25 (≈ 2.37 µM) |  |
| OC[C@H]1OC(n2ncc3c(SC/C=C/c4ccccc4)ncnc32)[C@H](O)[C@@H]1O (stereo partly drawn) |  | 5 | 5 | 5 | 0.078 (≈ 0.195 µM) | Activity (Eimeria tenella [8]): 5 |
| C/C=C/CSc1ncnc2c1cnn2C1O[C@H](CO)[C@@H](O)[C@H]1O (stereo partly drawn) | 0 | 0 | 4 | 5 | 0.019 (≈ 0.0561 µM) |  |
| O=P(O)(O)OC[C@H]1OC(n2ncc3c(SC/C=C/c4ccccc4)ncnc32)[C@H](O)[C@@H]1O (stereo partly drawn) | 5 | 5 | 5 | 5 | 0.012 (≈ 0.025 µM) | Activity (Eimeria tenella [9]): 0 |
| OC[C@H]1OC(n2ncc3c(SC/C=C/c4ccc(Cl)cc4)ncnc32)[C@H](O)[C@@H]1O (stereo partly drawn) | 0 | 0 | 5 | 5 | 0.31 (≈ 0.713 µM) |  |
| OC[C@H]1OC(n2ncc3c(SCC#Cc4ccccc4)ncnc32)[C@H](O)[C@@H]1O (stereo partly drawn) | 1 | 0 | 2 | 5 | 0.019 (≈ 0.0477 µM) |  |
| COc1ccccc1/C=C/CSc1ncnc2c1cnn2C1O[C@H](CO)[C@@H](O)[C@H]1O (stereo partly drawn) |  |  |  |  | 1.25 (≈ 2.9 µM) | Activity (Eimeria tenella [7]): 1 |
| OC[C@H]1OC(n2ncc3c(S)ncnc32)[C@H](O)[C@@H]1O (stereo partly drawn) |  |  |  | 2 | 0.31 (≈ 1.09 µM) |  |
| Cc1ccc(/C=C/CSc2ncnc3c2cnn3C2O[C@H](CO)[C@@H](O)[C@H]2O)cc1 (stereo partly drawn) |  |  |  |  | 5 (≈ 12.1 µM) | Activity (Eimeria tenella [10]): 0 |
| OC[C@H]1OC(n2ncc3c(SC/C=C/C=C/c4ccccc4)ncnc32)[C@H](O)[C@@H]1O (stereo partly drawn) | 1 | 5 |  | 5 | 0.019 (≈ 0.0445 µM) |  |
| OC[C@H]1OC(n2ncc3c(SC/C=C\c4ccccc4)ncnc32)[C@H](O)[C@@H]1O (stereo partly drawn) |  | 0 | 0 |  | > 20 | Activity (Eimeria tenella [11]): 0 |
| OC[C@H]1OC(n2ncc3c(SC/C=C/c4cccc(C(F)(F)F)c4)ncnc32)[C@H](O)[C@@H]1O (stereo partly drawn) |  |  |  |  | 5 (≈ 10.7 µM) | Activity (Eimeria tenella [12]): 1 |
